Series [1] concerns the target T1, Sialidase-1 (Homo sapiens, UniProt Q99519). In words: Inhibition of human CathA-IRES-6His-tagged NEU1 expressed in HEK293T cells using 4MU-NANA as substrate preincubated for 15 mins followed by substrate addition measured after 30 mins by fluorescence based assay. Type of series: cell-based, HEK-293T.
The nature of series [2]: Octanol-water partition coefficient, log D of compound at pH 7.4 at 10 uM after 2 hrs by LC-MS based shake flask analysis. The series is classed as physicochemical. The procedure, abridged: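 Shake-flask log D at pH 7.4. Octanol and 0.1 M Tris-HCl pH 7.4, mutually saturated. Compound at 10 μM in buffer with 0.1% DMSO, at two octanol:buffer ratios, each in triplicate.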

Series [3] deals with T1, Sialidase-1. The series is described as follows: Inhibition of human CathA-IRES-6His-tagged NEU1 expressed in HEK293T cells using 4MU-NANA as substrate preincubated for 15 mins followed by substrate addition measured every minute for 30 mins by fluorescence based assay. Type of series: cell-based. As to conditions: hek-293t; call rule not given here. The procedure, abridged: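 Ki determination. Enzyme preincubated with serially diluted inhibitor 15 min at 0 °C, then serial 4MU-NANA concentrations added.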

Series [4] can be described thus: Kinetic solubility of compound in 0.9% NaCl at 10 mM incubated in supersonic bath for 30 mins measured after 24 hrs by LC-MS analysis. Type of series: physicochemical. As to conditions: read-out: Kinetic_solubility. The procedure, abridged: (§1)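 Kinetic solubility. 10 mM DMSO stock diluted 1:100 into 0.1 M Tris-HCl pH 7.4, Prisma HT buffer, or 0.9% NaCl in water (final 1% DMSO). Sonicated 30 min at 25 °C, equilibrated 24 h at 25 °C, filtered (0.2 μm), diluted in MeOH and analysed by LC-MS. Single measurements.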

Series [5] in a line: Kinetic solubility of compound in Tris-HCl buffer at pH 7.4 at 10 mM incubated in supersonic bath for 30 mins measured after 24 hrs by LC-MS analysis. Type of series: physicochemical. As to conditions: for solubility kinetic at 24 h, 10000 µM: Tris-HCl buffer, pH 7.4, read-out: Kinetic_solubility. In outline: as §1
A short description of series [6]: Kinetic solubility of compound in Prisma HT 6.5 buffer at pH 7.4 at 10 mM incubated in supersonic bath for 30 mins measured after 24 hrs by LC-MS analysis. Type of series: physicochemical. As to conditions: pH 6.5, in the assay text read “at pH 6.5” for “at pH 7.4”, read-out: Kinetic_solubility. The procedure, abridged:
as §1

The next series addresses T2, Sialidase-4 (Homo sapiens, UniProt Q8WWR8).
T2 sequence (Q8WWR8 whole entry): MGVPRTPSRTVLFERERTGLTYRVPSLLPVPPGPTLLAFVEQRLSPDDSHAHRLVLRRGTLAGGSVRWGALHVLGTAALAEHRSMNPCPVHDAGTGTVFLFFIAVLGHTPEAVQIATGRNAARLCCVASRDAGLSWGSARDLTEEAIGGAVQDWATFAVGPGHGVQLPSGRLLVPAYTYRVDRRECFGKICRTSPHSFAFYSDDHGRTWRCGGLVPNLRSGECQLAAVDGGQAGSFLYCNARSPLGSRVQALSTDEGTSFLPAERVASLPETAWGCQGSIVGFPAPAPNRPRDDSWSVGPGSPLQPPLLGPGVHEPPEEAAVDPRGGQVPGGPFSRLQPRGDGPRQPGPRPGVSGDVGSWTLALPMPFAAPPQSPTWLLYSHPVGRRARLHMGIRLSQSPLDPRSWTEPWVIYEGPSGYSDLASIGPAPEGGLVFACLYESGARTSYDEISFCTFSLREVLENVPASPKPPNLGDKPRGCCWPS
The series is described as follows: Inhibition of human N-terminal MBP-fused NEU4 expressed in Escherichia coli using 4MU-NANA as substrate preincubated for 15 mins followed by substrate addition measured after 30 mins by fluorescence based assay.

A further series has as its target T3, Sialidase-3 (Homo sapiens, UniProt Q9UQ49).
T3 sequence (Q9UQ49 whole entry): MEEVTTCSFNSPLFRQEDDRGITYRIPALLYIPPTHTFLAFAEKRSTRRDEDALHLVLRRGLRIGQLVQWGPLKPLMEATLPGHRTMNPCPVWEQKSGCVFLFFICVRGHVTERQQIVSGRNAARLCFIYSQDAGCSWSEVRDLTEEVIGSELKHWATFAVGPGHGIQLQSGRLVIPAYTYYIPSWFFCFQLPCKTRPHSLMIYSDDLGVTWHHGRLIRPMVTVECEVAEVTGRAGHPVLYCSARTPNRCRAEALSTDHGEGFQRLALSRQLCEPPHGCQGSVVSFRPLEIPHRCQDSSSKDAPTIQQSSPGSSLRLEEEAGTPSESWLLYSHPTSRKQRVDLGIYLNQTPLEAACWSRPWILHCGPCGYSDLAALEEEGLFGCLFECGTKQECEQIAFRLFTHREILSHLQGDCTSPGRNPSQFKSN
In words: Inhibition of human N-terminal MBP-fused NEU3 expressed in Escherichia coli using 4MU-NANA as substrate preincubated for 15 mins followed by substrate addition measured after 30 mins by fluorescence based assay.

Molecules are shown by their SMILES. Converted amounts (≈) assume the structure as drawn. Where only a bound is given, the exact number is not on record here.

A word on the IC50: it is the concentration at which inhibition is half-maximal. `CC(=O)N[C@H]1[C@H]([C@H](O)[C@H](O)Cn2cc(-c3ccc(Oc4ccccc4)cc3)nn2)OC(C(=O)O)=C[C@@H]1O` gave an IC50 against Sialidase-1 [1] of over 500 µM.
As a reminder, the logD is lipophilicity at a set pH, counting ionised and neutral species. Read a high logD as higher lipophilicity. As to `CC(=O)N[C@H]1[C@H]([C@H](O)[C@H](O)CO)OC(C(=O)O)=C[C@@H]1O` [NEU5AC2EN], the logD at 2 h, 10 µM in series [2] was under -1.5. Also, on Sialidase-1 [3], the Ki entry is “Not Active”.
The molecule `CC(=O)N[C@H]1[C@H]([C@H](O)[C@H](O)Cn2cc(-c3ccc(C(=O)O)cc3)nn2)OC(C(=O)O)=C[C@@H]1N=[N+]=[N-]` gave an IC50 on Sialidase-1 [1] of over 500 µM.
In series [2], `CC(=O)N[C@H]1[C@H]([C@H](O)[C@H](O)Cn2cc(-c3ccc(CO)cc3)nn2)OC(C(=O)O)=C[C@@H]1O` displayed a logD at 2 h, 10 µM of under -1.5.
Consider `CCCOC(=O)C1=C[C@H](O)[C@@H](NC(C)=O)[C@H]([C@H](O)[C@H](O)Cn2cc(-c3ccc(-c4ccccc4)cc3)nn2)O1`, for which the solubility kinetic at 24 h, 10000 µM is 2.4 µg/mL (≈ 4.47 µM) in series [4], 2.8 µg/mL (≈ 5.22 µM) in series [5] and 1.7 µg/mL (≈ 3.17 µM) in series [6].
Regarding `COC(=O)C1=C[C@H](O)[C@@H](NC(C)=O)[C@H]([C@H](O)[C@H](O)Cn2cc(-c3ccc(-c4ccccc4)cc3)nn2)O1`, the solubility kinetic at 24 h, 10000 µM in series [4] and in series [6] was over 1 µg/mL throughout. Further, in series [5] (buffer, pH 7.4, 10000 µM), the Kinetic_solubility amounted to 1.5 µg/mL. The logD at 2 h, 10 µM in series [2] was determined as 2.3.
As for `CC(=O)N[C@H]1[C@H]([C@H](O)[C@H](O)Cn2cc(-c3ccc(C(=O)O)cc3)nn2)OC(C(=O)O)=C[C@@H]1NC(=N)N`, the values for the IC50 against Sialidase-4, on Sialidase-3 and on Sialidase-1 [1] were 24 µM, 0.61 µM and over 500 µM, respectively.
Taken in the same sequence, the figures for `CC(=O)N[C@H]1[C@H]([C@H](O)[C@H](O)Cn2cc(-c3ccc(C(=O)O)cc3)nn2)OC(C(=O)O)=C[C@@H]1N` were over 500 µM, over 500 µM and over 500 µM.
For the molecule `CC(=O)N[C@H]1[C@H]([C@H](O)[C@H](O)CO)OC(C(=O)O)=C[C@@H]1NC(=N)N` [ZANAMIVIR], on Sialidase-1 [3], the Ki result is given as “Not Active”. The half-maximal inhibitory concentration (IC50) against Sialidase-1 [1] is over 500 µM.
`CC(=O)N[C@H]1[C@H]([C@H](O)[C@H](O)Cn2cc(-c3ccc(C(=O)O)cc3)nn2)OC(C(=O)O)=C[C@@H]1NC(=O)NCCC(=O)O`: the concentration for half-maximal inhibition (IC50) against Sialidase-3 and against Sialidase-1 [1] was over 500 µM in each case.
`CCOC(=O)C1=C[C@H](O)[C@@H](NC(C)=O)[C@H]([C@H](O)[C@H](O)Cn2cc(-c3ccc(-c4ccccc4)cc3)nn2)O1`: the solubility kinetic at 24 h, 10000 µM in series [4] was found to be 3.7 µg/mL (≈ 7.08 µM); in series [5], 13.8 µg/mL (≈ 26.4 µM); in series [6], 3.2 µg/mL (≈ 6.12 µM). The same molecule displayed a logD at 2 h, 10 µM in series [2] of 3.4.
As to `CC(=O)N[C@H]1[C@H]([C@H](O)[C@H](O)Cn2cc(-c3ccc(C(=O)O)cc3)nn2)OC(C(=O)O)=C[C@@H]1O`, the figures for the IC50 at Sialidase-4, at Sialidase-3 and against Sialidase-1 [1] were 3 µM, 1.1 µM and 240 µM, respectively.
`CCCCC(=O)NC[C@@H](O)[C@@H](O)[C@@H]1OC(C(=O)O)=C[C@H](O)[C@H]1NC(C)=O` had a logD at 2 h, 10 µM in series [2] of -1. Besides, the IC50 on Sialidase-4 was found to be 220 µM.

(Values after ChEMBL document CHEMBL4052832, “Selective Inhibitors of Human Neuraminidase 3” (J Med Chem, 2018).)
